Measured values taken from ChEMBL document CHEMBL4732169, “Design and synthesis of mycobacterial pks13 inhibitors: Conformationally rigid tetracyclic molecules” (Eur J Med Chem, 2021).
Converted amounts (≈) assume the structure as drawn.

Legend:
[1] = tested on: Mycobacterium tuberculosis; assay: Antitubercular activity against Mycobacterium tuberculosis H37Rv assessed as bacterial growth inhibition incubated for 4 days by MABA assay; type: functional; conditions: time 4 day
[2] = tested on: Mycobacterium tuberculosis; assay: Antitubercular activity against drug susceptible Mycobacterium tuberculosis V4207 by MABA assay; type: functional
Outline: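 Microplate alamar blue assay (MABA) against each Mtb strain, either H37Rv or a clinical isolate (drug-susceptible, MDR or XDR). MIC taken as the lowest concentration giving at least 90% reduction of the bacterial growth signal. Each value is the average of three individual measurements.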

[3] = tested on: Vero; assay: Cytotoxicity against African green monkey Vero cells incubated for 72 hrs in DEME medium; type: cell-based; conditions: Chlorocebus sabaeus
[4] = tested on: Mycobacterium tuberculosis; assay: Binding affinity to wild type Mycobacterium tuberculosis Pks13-TE expressed in Escherichia coli BL21(DE3)pLysS assessed as change in melting temperature at protein to compound molar ratio of 1:10 incubated for 30 mins by nanoDSF assay
Outline: (§1)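 Recombinant N-Mbp-His-tagged Pks13-TE domain of Mtb Pks13 (Rv3800c), expressed in E. coli BL21(DE3)pLysS after 0.5 mM IPTG induction and purified to >95%. Protein was incubated with compound (stock in DMSO) in 100 mM NaCl, 20 mM Tris-HCl pH 8.0 for 30 min, with a DMSO blank. nanoDSF ramp 30–90 °C at 2 °C/min, read as the F350/F330 ratio. Tm shift averaged from three measurements.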

[5] = tested on: Mycobacterium tuberculosis; assay: Binding affinity to wild type Mycobacterium tuberculosis Pks13-TE expressed in Escherichia coli BL21(DE3)pLysS assessed as change in melting temperature at protein to compound molar ratio of 1:5 incubated for 30 mins by nanoDSF assay; outline: as §1
[6] = Selective index, ratio of CC50 for African green monkey Vero cells to IC50 for Mycobacterium tuberculosis H37Rv
Outline: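 Vero (African green monkey kidney) cytotoxicity measured by alamar blue assay to give IC50. SI calculated as IC50(Vero)/MIC(H37Rv).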

[7] = tested on: Escherichia coli; assay: Antibacterial activity against Escherichia coli DH5-alpha assessed as inhibition of bacterial growth measured after 18 hrs by two fold serial dilution method; type: functional
Outline: (§2)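 Bacteria grown overnight at 37 °C in TSB without antibiotics. Compound in DMSO was serially diluted two-fold to final […] and mixed with an equal volume of bacteria. MIC was read after 18 h at 37 °C; three experiments per condition.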

[8] = tested on: Staphylococcus aureus; assay: Antibacterial activity against Staphylococcus aureus Newman assessed as inhibition of bacterial growth measured after 18 hrs by two fold serial dilution method; type: functional; outline: as §2
[9] = tested on: Escherichia coli; assay: Antibacterial activity against Escherichia coli AB1157 assessed as inhibition of bacterial growth measured after 18 hrs by two fold serial dilution method; type: functional; outline: as §2
[10] = tested on: Bacillus subtilis; assay: Antibacterial activity against Bacillus subtilis168 assessed as inhibition of bacterial growth measured after 18 hrs by two fold serial dilution method; type: functional; conditions: subsp. subtilis str. 168; outline: as §2
[11] = tested on: Mycobacterium tuberculosis; assay: Inhibition of Mycobacterium tuberculosis Pks13-TE using 4-MUH as substrate by measuring fluorescence product for every 10 mins for 60 mins
Outline: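 Pks13-TE thioesterase activity measured with the fluorogenic substrate 4-methylumbelliferyl heptanoate at 20 µM final, in 0.1 M Tris-HCl pH 7.0. Compound was serially diluted from 20 µM down to about 0.0195 µM, or DMSO was added. Points were run in triplicate and averaged to build concentration-response curves for IC50.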

[12] = tested on: Mycobacterium tuberculosis; assay: Potency index, ratio of MIC for TAM16 to MICfor test compound for antitubercular activity against Mycobacterium tuberculosis H37Rv assessed as bacterial growth inhibition incubated for 4 days by MABA assay; type: functional; conditions: time 4 day

Structure (SMILES): CNC(=O)c1c(-c2ccc(O)cc2)oc2ccc(O)c(CN3CCCCC3)c12
- MIC=<90 [1]: 0.0313 µg/mL (≈ 0.0823 µM)

Structure (SMILES): CCNC(=O)c1c(-c2ccc(F)cc2)oc2ccc(O)c(CN3CCCCC3)c12
- MIC=<90 [1]: 4 µg/mL (≈ 10.1 µM)

Structure (SMILES): CCOC(=O)c1c(-c2ccccc2)oc2cc(C(=O)N3CCCCC3)c(OC)cc12
- MIC=<90 [1]: >64 µg/mL

Structure (SMILES): O=c1[nH]c2c(Cl)cccc2c2oc3ccc(O)c(CN4CCCCC4)c3c12
- MIC=<90 [1]: 1 µg/mL (≈ 2.61 µM)

Structure (SMILES): CO[C@H]1/C=C/O[C@@]2(C)Oc3c(C)c(O)c4c(O)c(c(/C=N/N5CCN(C)CC5)c(O)c4c3C2=O)NC(=O)/C(C)=C\C=C\[C@H](C)[C@H](O)[C@@H](C)[C@@H](O)[C@@H](C)[C@H](OC(C)=O)[C@@H]1C [RIFAMPIN]
- MIC=<90 [2]: 0.0625 µg/mL (≈ 0.0759 µM)

Structure (SMILES): O=c1[nH]c2ccc(Cl)cc2c2oc3ccc(O)c(CN4CCCCC4)c3c12
- MIC=<90 [1]: 1 µg/mL (≈ 2.61 µM)

Structure (SMILES): CCOC(=O)c1c(-c2ccccc2)[nH]c2ccc(O)c(CN3CCCCC3)c12
- MIC=<90 [1]: >32 µg/mL

Structure (SMILES): CCNC(=O)c1c(-c2ccc(OC)cc2)oc2ccc(O)c(CN3CCCCC3)c12
- MIC=<90 [1]: 2 µg/mL (≈ 4.9 µM)

Structure (SMILES): COc1ccc2c(c1)[nH]c(=O)c1c2oc2ccc(O)c(CN3CCCCC3)c21
- IC50 [3]: 64 µg/mL (≈ 169 µM)
- ΔTm [4]: 9 °C
- ΔTm [5]: 8.7 °C
- MIC=<90 [1]: 0.25 µg/mL (≈ 0.661 µM)
- Ratio CC50/IC50 [6]: 256

Structure (SMILES): CC1COc2c(N3CCN(C)CC3)c(F)cc3c(=O)c(C(=O)O)cn1c23 (stereo not drawn) [OFLOXACIN]
- MIC=<90 [2]: 0.5 µg/mL (≈ 1.38 µM)

Structure (SMILES): COc1cc2c(cc1C(=O)N1CCCCC1)oc1c3ccccc3oc(=O)c21
- MIC=<90 [1]: >64 µg/mL

Structure (SMILES): O=c1[nH]c2ccc(F)cc2c2oc3ccc(O)c(CN4CCCCC4)c3c12
- IC50 [3]: 16 µg/mL (≈ 43.7 µM)
- MIC=<90 [1]: 1 µg/mL (≈ 2.73 µM)
- Ratio CC50/IC50 [6]: 16

Structure (SMILES): CN[C@H](CC(C)C)C(=O)N[C@H]1C(=O)N[C@@H](CC(N)=O)C(=O)N[C@H]2C(=O)N[C@H]3C(=O)N[C@H](C(=O)N[C@H](C(=O)O)c4cc(O)cc(O)c4-c4cc3ccc4O)[C@H](O)c3ccc(c(Cl)c3)Oc3cc2cc(c3O[C@@H]2O[C@H](CO)[C@@H](O)[C@H](O)[C@H]2O[C@H]2C[C@](C)(N)[C@H](O)[C@H](C)O2)Oc2ccc(cc2Cl)[C@H]1O [VANCOMYCIN]
- MIC [7]: > 25 µg/mL
- MIC [8]: 0.39 µg/mL (≈ 0.269 µM)
- MIC [9]: > 25 µg/mL
- MIC [10]: > 25 µg/mL

Structure (SMILES): O=c1[nH]c2ccc(O)cc2c2oc3ccc(O)c(CN4CCCCC4)c3c12
- IC50 [3]: 16 µg/mL (≈ 43.9 µM)
- ΔTm [4]: 8.5 °C
- ΔTm [5]: 7.4 °C
- MIC=<90 [1]: 1 µg/mL (≈ 2.74 µM)
- Ratio CC50/IC50 [6]: 16

Structure (SMILES): CCOC(=O)c1c(-c2ccccc2)oc2cc(Br)c(O)c(CN3CCCCC3)c12
- MIC=<90 [1]: 32 µg/mL (≈ 69.8 µM)

Structure (SMILES): CCOC(=O)c1c(-c2ccccc2)oc2ccc(O)c(CN3CCCCC3)c12
- INH [11]: 4.6 µM
- MIC=<90 [1]: 2 µg/mL (≈ 5.27 µM)

Structure (SMILES): CCOC(=O)c1c(-c2ccccc2)oc2ccc(OC)c(C(=O)N3CCCCC3)c12
- MIC=<90 [1]: >64 µg/mL

Structure (SMILES): O=c1[nH]c2ccccc2c2oc3ccc(O)c(CN4CCCCC4)c3c12
- ΔTm [4]: 10.2 °C
- ΔTm [5]: 9.6 °C
- MIC=<90 [1]: 0.25 µg/mL (≈ 0.718 µM)

Structure (SMILES): O=c1[nH]c2ccc(Br)cc2c2oc3ccc(O)c(CN4CCCCC4)c3c12
- MIC=<90 [1]: 32 µg/mL (≈ 74.9 µM)

Structure (SMILES): COc1ccc2[nH]c(=O)c3c(oc4ccc(O)c(CN5CCCCC5)c43)c2c1
- MIC=<90 [1]: 4 µg/mL (≈ 10.6 µM)

Structure (SMILES): O=c1oc2ccccc2c2oc3ccc(O)c(CN4CCCCC4)c3c12
- MIC=<90 [1]: 0.125 µg/mL (≈ 0.358 µM)

Structure (SMILES): O=c1oc2ccccc2c2[nH]c3ccc(O)c(CN4CCCCC4)c3c12
- ΔTm [4]: 3.1 °C
- ΔTm [5]: 0.8 °C
- MIC=<90 [1]: 32 µg/mL (≈ 91.8 µM)

Structure (SMILES): O=c1oc2ccccc2c2sc3ccc(O)c(CN4CCCCC4)c3c12
- ΔTm [4]: 9.1 °C
- ΔTm [5]: 7.9 °C
- MIC=<90 [1]: 1 µg/mL (≈ 2.74 µM)

Structure (SMILES): O=c1oc2cc(O)ccc2c2oc3ccc(O)c(CN4CCCCC4)c3c12
- Ratio [12]: 8
- MIC=<90 [1]: 0.0039 µg/mL (≈ 0.0107 µM)

Structure (SMILES): CCNC(=O)c1c(-c2ccccc2)oc2ccc(O)c(CN3CCCCC3)c12
- MIC=<90 [1]: 4 µg/mL (≈ 10.6 µM)

Structure (SMILES): O=c1oc2ccccc2c2oc3cc(Br)c(O)c(CN4CCCCC4)c3c12
- MIC=<90 [1]: >64 µg/mL

Structure (SMILES): O=c1[nH]c2c(F)cccc2c2oc3ccc(O)c(CN4CCCCC4)c3c12
- MIC=<90 [1]: 0.5 µg/mL (≈ 1.36 µM)

Structure (SMILES): NNC(=O)c1ccncc1 [ISONIAZID]
- MIC=<90 [2]: 0.04 µg/mL (≈ 0.292 µM)

Structure (SMILES): NC[C@H]1O[C@H](O[C@H]2[C@H](O)[C@@H](O[C@H]3O[C@H](CO)[C@@H](O)[C@H](N)[C@H]3O)[C@H](N)C[C@@H]2N)[C@H](O)[C@@H](O)[C@@H]1O [KANAMYCIN]
- MIC=<90 [2]: 2 µg/mL (≈ 4.13 µM)
- MIC [7]: 2.34 µg/mL (≈ 4.83 µM)
- MIC [8]: 2.34 µg/mL (≈ 4.83 µM)
- MIC [9]: 9.39 µg/mL (≈ 19.4 µM)
- MIC [10]: 9.39 µg/mL (≈ 19.4 µM)

Structure (SMILES): COc1ccc2oc3c4ccccc4oc(=O)c3c2c1C(=O)N1CCCCC1
- MIC=<90 [1]: >64 µg/mL

Structure (SMILES): CN(C)[C@@H]1C(O)=C(C(N)=O)C(=O)[C@@]2(O)C(O)=C3C(=O)c4c(O)cccc4[C@@](C)(O)[C@H]3C[C@@H]12 [TETRACYCLINE]
- MIC [7]: 0.78 µg/mL (≈ 1.76 µM)
- MIC [8]: 0.2 µg/mL (≈ 0.45 µM)
- MIC [9]: 1.56 µg/mL (≈ 3.51 µM)
- MIC [10]: > 25 µg/mL

Structure (SMILES): O=c1[nH]c2cc(F)ccc2c2oc3ccc(O)c(CN4CCCCC4)c3c12
- IC50 [3]: 16 µg/mL (≈ 43.7 µM)
- MIC=<90 [1]: 0.5 µg/mL (≈ 1.36 µM)
- Ratio CC50/IC50 [6]: 32

Structure (SMILES): O=c1[nH]c2cc(Cl)ccc2c2oc3ccc(O)c(CN4CCCCC4)c3c12
- IC50 [3]: 32 µg/mL (≈ 83.6 µM)
- MIC=<90 [1]: 0.5 µg/mL (≈ 1.31 µM)
- Ratio CC50/IC50 [6]: 64

Structure (SMILES): C[C@H]1COc2c(N3CCN(C)CC3)c(F)cc3c(=O)c(C(=O)O)cn1c23.C[C@H]1COc2c(N3CCN(C)CC3)c(F)cc3c(=O)c(C(=O)O)cn1c23.O [LEVOFLOXACIN]
- MIC=<90 [2]: 0.125 µg/mL

Structure (SMILES): CCOC(=O)c1c(-c2ccccc2)sc2ccc(O)c(CN3CCCCC3)c12
- ΔTm [4]: 3.3 °C
- ΔTm [5]: 3.2 °C
- MIC=<90 [1]: 16 µg/mL (≈ 40.5 µM)

Structure (SMILES): O=c1[nH]c2cc(Br)ccc2c2oc3ccc(O)c(CN4CCCCC4)c3c12
- IC50 [3]: 64 µg/mL (≈ 150 µM)
- MIC=<90 [1]: 0.5 µg/mL (≈ 1.17 µM)
- Ratio CC50/IC50 [6]: 128

Structure (SMILES): O=c1[nH]c2cc(O)ccc2c2oc3ccc(O)c(CN4CCCCC4)c3c12
- IC50 [3]: 4 µg/mL (≈ 11 µM)
- ΔTm [4]: 9.4 °C
- MIC=<90 [2]: 0.0313 µg/mL (≈ 0.0859 µM)
- INH [11]: 0.58 µM
- MIC [7]: > 25 µg/mL
- MIC [8]: > 25 µg/mL
- MIC [9]: > 25 µg/mL
- MIC [10]: > 25 µg/mL
- ΔTm [5]: 7.5 °C
- MIC=<90 [1]: 0.0313 µg/mL (≈ 0.0859 µM)
- Ratio CC50/IC50 [6]: 64
